High-throughput results (PubChem)
OX1R antag-1 – human HCRTR1 antagonism | O43613 | CHO/OX1R cells, Fluo-8 calcium fluorescence, orexin A | inhibition, % at 5 µM | actives 0.43% (n = 330,000) | AID 434989;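 active = inhibition above its plate's threshold, mean inhibition of all tested compounds on the plate plus 3 SD, cut at about 37% in these data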;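 note: 0% = orexin A challenge wells and 100% = SB-334867-A antagonist wells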
OX1R antag-2 – OX1R (human) antagonism; O43613; OX1R-expressing cells, FRET antagonist read-out; inhibition, % at 6.6 µM; actives 1.8% (n = 330,000); AID 485270; in the data active = inhibition mostly above about 38%, no sharp cut-off; inactive = mostly below about 40%;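 note: 0% = agonist challenge alone and 100% = reference antagonist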
TAAR1 antag – human TAAR1 antagonism | Q96RJ0 | actives 1.5% (n = 360,000) | inhibition, % at 3 µM | CHO RD-HGA16 TAAR1, Fluo-8 calcium fluorescence, antagonist;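 active = inhibition above a per-plate cutoff, the mean inhibition of test compounds on that plate plus 3 SD, cut at about 49% in these data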;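 note: 0% = DMSO plus EC80 beta-PEA response and 100% = DMSO alone without agonist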
Target sequence (Q96RJ0 whole entry, looked up): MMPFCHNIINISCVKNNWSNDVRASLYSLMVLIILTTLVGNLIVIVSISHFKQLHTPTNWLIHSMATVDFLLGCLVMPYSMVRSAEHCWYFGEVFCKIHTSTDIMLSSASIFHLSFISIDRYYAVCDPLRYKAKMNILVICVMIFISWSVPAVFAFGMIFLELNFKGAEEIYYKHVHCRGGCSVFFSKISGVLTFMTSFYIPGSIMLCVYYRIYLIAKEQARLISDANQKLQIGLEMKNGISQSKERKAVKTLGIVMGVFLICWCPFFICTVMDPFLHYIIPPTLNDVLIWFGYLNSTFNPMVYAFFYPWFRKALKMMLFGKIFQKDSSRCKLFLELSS
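System: RD-HGA16 CHO cells with stable hTAAR1 and Gα16 | Probe or stimulus: EC80 β-phenethylamine stimulus | Dosing: 3 µM, single point | Times: Dye loading 75 min at 37 °C, then 30 min room temperature | Measured by: Fluo-8 calcium-sensitive fluorescence | Read-out basis: % inhibition of agonist calcium response | Replicates: n of 1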
NTR1 ag – NTR1 (human) agonism. actives 0.17% (n = 330,000). P30989. AID 493036. activation, % at 20 µM. NTR1-U2OS beta-arrestin-GFP spot imaging, agonist mode;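 active = activation at or above 40% of the spot to cytoplasm intensity ratio, with at least 20 cells analyzed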;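 note: 0% = DMSO without peptide and 100% = 100 nM NTR1 peptide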
CHO parental Ca – counter-screen: ATP calcium response change in parental CHO cells | actives 0.63% (n = 330,000) | inhibition, % at 5.6 µM | parental CHO-K1, ATP-induced calcium, Fluo-8 fluorescence;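 active = inhibition above that plate's mean sample inhibition plus 3 SD, cut at about 26% in these data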;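 note: 0% = ATP-challenged DMSO wells and 100% = DMSO wells without ATP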
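Material – parental CHO cells · Reagent – ATP stimulus · Compound – single nominal dose of 5.6 µM per compound · Detection – Fluo-8 fluorescence · Read-out basis – percent inhibition of calcium signal · Controls – ATP-challenged DMSO wells low, unchallenged DMSO wells high · Repeats – no replicates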
TAAR1 agonist – agonists of human TAAR1 | activation, % at 3 µM | actives 0.99% (n = 360,000) | CHO RD-HGA16 TAAR1, Fluo-8 calcium fluorescence; vehicle wells 0%, saturating PEA agonist 100% | AID 624467 | Q96RJ0;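 active = activation above the mean activation of all test compounds in the run plus 3 SD, cut at about 38% in these data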
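Assay system: CHO-derived RD-HGA16 cells with stable Gα16 and human TAAR1; timing: 17-24 h seeding, 75 min 37 °C dye, 30 min RT; read-out: % activation from peak over basal fluorescence ratio, DMSO-to-PEA scaled; measured by: kinetic Fluo-8 calcium fluorescence; benchmarks: low control DMSO, high control PEA (EC100); doses: 3 µM single concentration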
TAAR1 ag conf – confirmation of human TAAR1 agonists; shares compounds with TAAR1 agonist; CHO RD-HGA16 TAAR1, Fluo-8 calcium fluorescence; scaled: DMSO 0%, maximal phenethylamine 100%; activation, % at 3 µM; actives 82% (n = 2,400);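 active = activation above a cutoff set at the run's mean compound activation plus 3 SD, cut at about 39% in these data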
Ga16 ag counter – nonselective agonism, TAAR1 counter-screen; shares compounds with TAAR1 agonist; CHO-Ga16 parental, Fluo-8 calcium fluorescence; normalized to maximal ATP response, DMSO zero; activation, % at 3 µM; actives 50% (n = 2,400); AID 651787;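 active = activation above the run cutoff, the mean activation over all tested wells plus 3 SD, cut at about 12% in these data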;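 note: 0% = DMSO wells and 100% = maximal ATP response on the peak over basal ratio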
TAAR1 desens – counter-screen for human TAAR1 agonists: agonists that desensitize TAAR1. shares compounds with TAAR1 agonist. CHO RD-HGA16 hTAAR1, Fluo-8 calcium, beta-PEA response inhibition. inhibition, % at 3 µM. actives 46% (n = 2,400);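 active = inhibition above the run cutoff, the mean inhibition of all test compounds plus 3 SD, cut at about 49% in these data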;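 note: beta-PEA stimulus applied at its EC80; loss of beta-PEA calcium signal after compound pretreatment read as receptor desensitization; 0% = DMSO with beta-PEA at EC80 and 100% = DMSO alone without agonist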
Ga16 antag count – nonselective Ga16 antagonism, counter-screen; shares compounds with TAAR1 agonist; CHO-Ga16 ATP-induced calcium, Fluo-8 fluorescence; inhibition, % at 3 µM; actives 39% (n = 2,400);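 active = inhibition above the plate's mean compound inhibition plus 3 SD, computed per plate, cut at about 22% in these data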;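 note: 0% = EC80 ATP with DMSO and 100% = DMSO wells without ATP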
The depositor's hits bear a star; x = not tested or not shown. Most compounds without a hit are left out; they make up all but 4% or so of the library.

SMILES	OX1R antag-1	OX1R antag-2	TAAR1 antag	NTR1 ag	CHO parental Ca	TAAR1 agonist	TAAR1 ag conf	Ga16 ag counter	TAAR1 desens	Ga16 antag count
CC1C(=O)N2CCCc3cc(S(=O)(=O)NCCc4ccccc4)cc1c32 (stereo unspecified)	-9	18	-4	0	-19	52*	67*	7	25	17
Cc1cc(N=O)no1	x	x	-6	x	x	0	x	x	x	x
CCCCCCC12C(=Cc3cc4c(cc31)OCCO4)c1cc(OC)c(OC)cc1C(CC(=O)NCc1ccccc1)N2C(=O)OC (stereo unspecified)	x	x	-21	x	x	0	x	x	x	x
O=C(NCCS(=O)(=O)NCCc1ccccc1)c1ccc2c(c1)OCO2	-13	13	x	1	-4	x	x	0	x	7
COC(=O)[C@@]1(Cc2ccc(F)cc2)[C@H]2c3cc(C(=O)N4CCCC4)n(CCc4c[nH]c5ccccc45)c3C[C@H]2CN1C(=O)c1ccccc1	x	x	-14	x	x	6	x	x	x	x
CS(=O)(=O)NNC(=O)C1Cc2c(ccc3ccccc23)O1 (stereo unspecified)	-8	13	-18	-1	-1	1	x	x	x	x
CN(C(=O)COC(=O)c1cccc(S(=O)(=O)N2CCCCC2)c1)C1CCS(=O)(=O)C1 (stereo unspecified)	-2	8	0	-1	-7	0	x	x	x	x
O=C(CN1C2=NCCCN2c2ccccc21)c1cccc(Br)c1	-12	-3	-15	-3	-6	8	x	x	x	x
CC(C)[C@H](NC(=O)C1CC(=O)N(c2ccc3c(c2)OCO3)C1)C(=O)NC1CCCC1 (stereo partly specified)	-10	16	-18	0	8	1	x	x	x	x
O=C(Cc1cccs1)N[C@@H]1c2ccccc2CC[C@@H]1OCc1ccccc1	-17	16	82*	0	-17	59*	0	6	12	18
Cc1ccc(NC(=O)c2ccc(S(=O)(=O)N3CCCCC3)cc2)cc1	-16	20	-11	3	-16	48*	1	4	10	11
COc1ccc(CC(=O)OCC(=O)c2ccc(F)cc2)cc1	-5	8	-12	-1	-9	3	x	x	x	x
Cc1ccc(N2C(=O)c3cccc4c(N)ccc(c34)C2=O)c2cccnc12	74*	2	79*	16	65*	230*	105*	126*	61*	69*
CN(C)S(=O)(=O)c1ccccc1C#N	0	6	-11	2	3	12	x	x	x	x
COc1ccccc1NC(=O)OC[C@@H]1CSCCS(=O)(=O)N1	x	x	17	x	x	1	x	x	x	x
NC(=O)C1CCN(c2nc(-c3cccs3)cs2)CC1	-1	7	x	-2	-6	x	x	x	x	x
OC(c1ccccc1)(c1ccccc1)C1CCN(CCCOc2ccc(-c3cncnc3)cc2)CC1	x	x	18	x	x	29	x	x	x	x
Cc1ccc(-c2cc(C(=O)NC3CCCC3)no2)cc1	-20	13	13	0	-5	51*	10	6	7	13
O=C(N/N=C/c1cc(Br)cc(Cl)c1O)c1ccc2c(c1)OCO2	-18	22	-4	2	-5	8	x	x	x	x
O=C(COc1ccc(Cl)cc1Cl)NC(=S)N1CCCc2ccccc21	1	37	-16	2	-10	51*	30	6	2	9
O=C(NCCc1ccc(Cl)cc1)C1CC(=O)N(CCc2ccccc2)C1 (stereo unspecified)	-1	-3	-20	1	-11	13	x	x	x	x
CC(NS(=O)(=O)c1ccc2[nH]c(=O)[nH]c2c1)c1ccc(F)cc1 (stereo unspecified)	x	x	5	x	x	2	x	x	x	x
CCc1ccc(-c2cc(C)no2)cc1S(=O)(=O)NCCN1CCC(C)CC1	-28	11	-22	0	-34	0	x	x	x	x
Nc1[nH]c(C(=O)c2ccc(Br)cc2)c(-c2ccccn2)c1C(=O)NCCc1c[nH]c2ccccc12	x	x	40	x	x	17	x	x	x	x
CCc1ccccc1NC(=O)c1ccc(OCc2c(C)noc2C)cc1	-10	14	15	-1	-1	2	x	x	x	x
SMILES	OX1R antag-1	OX1R antag-2	TAAR1 antag	NTR1 ag	CHO parental Ca	TAAR1 agonist	TAAR1 ag conf	Ga16 ag counter	TAAR1 desens	Ga16 antag count
COc1cccc(N=C(N)N)c1	12	18	53*	0	5	67*	83*	2	75*	5
O=C(Nc1cccnc1)c1ccc(-c2cc(Cl)ccc2Cl)o1	-29	12	15	7	-32	73*	40*	43*	40	19
O=C(Cc1c(F)c(F)c(F)c(F)c1F)Nc1nc(-c2ccccc2)cs1	27	48*	47	18	48*	54*	83*	33*	69*	30*
COc1ccc(NC(=O)c2cc(Br)c(Br)s2)cn1	-30	12	29	1	-22	71*	49*	42*	36	11
CC(=O)Nc1ccc(S(=O)(=O)NC2(C(F)(F)F)C(=O)Nc3c2c(=O)[nH]c(=O)n3Cc2ccco2)cc1 (stereo unspecified)	-7	5	-10	0	4	2	x	x	x	x
CC(C)(CNC(=O)c1cc(Cl)c(O)c(Cl)c1)N1CCCCC1	1	6	1	0	3	-2	x	x	x	x
O=C(CCCN=C1NS(=O)(=O)c2ccccc21)OCC(=O)c1ccc(F)cc1	12	10	31	1	4	67*	86*	33*	33	30*
COC(=O)c1ccc(CNC(=O)COC(=O)c2cc(Cl)ccc2O)cc1	-13	1	70*	0	-25	62*	21	5	19	17
O=C1C(SCCO)=C(SCCO)C(=O)c2ccccc21	47*	67*	84*	-1	48*	67*	71*	49*	83*	74*
CC(Oc1ccc(Br)cc1)C(=O)Nc1ccc(S(=O)(=O)N(C)C2CCN(C)CC2)cc1 (stereo unspecified)	40	-4	99*	6	51*	140*	140*	100*	102*	82*
O=C(Nc1ccc(C2SCCS2)cc1)c1ccccc1	-12	7	46	-1	-3	63*	62*	28*	48	36*
O=C(Nc1ccc(Cl)cc1)C1C2CCCCC21 (stereo unspecified)	32	17	59*	0	62*	57*	18	3	7	9
